Reference: ChEMBL document CHEMBL1138243, “Design of mechanism-based inhibitors of transthyretin amyloidosis: studies with biphenyl ethers and new structural templates” (J Med Chem, 2007)
The source made the active and inactive calls. The calls are words filed in the database; no cut-off is given here.

Key:
Transthyretin [1] = target: T1, Transthyretin (Homo sapiens, UniProt P02766); experiment: Inhibition of transthyretin fibril formation at pH 4.4 at 50 uM; format: functional; parameters: scale not given: the % may be the effect or the level left
[2] = Cytotoxicity against TTR-induced […] cells assessed as viability at 50 uM after 72 hrs; format: functional; conditions: Mus musculus, N2a, read-out: Activity
Neuro2a = experiment: Cytotoxicity against […] cells at 50 uM; format: functional, cell-based; conditions: Mus musculus
Transthyretin [3] = target: T1, Transthyretin; experiment: Inhibition of fibril elongation of preformed transthyretin at […] after 72 hrs by turbidity assay; format: functional
Transthyretin [4] = target: T1, Transthyretin; experiment: Inhibition of transthyretin amyloidosis assessed as fibril formation at 7.2 uM at pH 4.4 relative to control; format: functional; parameters: scale not given: the % may be the effect or the level left
Summary of the method: (§1)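 WT TTR tetramer (7.2 µM) in pH 7 phosphate/KCl/EDTA was preincubated 1 h at 25 °C with inhibitor (7.2 or 21.6 µM; 1:1 or 1:3) in 1% DMSO. It was then diluted with pH 4.4 acetate/KCl/EDTA buffer and held stagnant 72 h at 37 °C. Turbidity was read at 340 nm as % fibril formation versus untreated (100%). Mean of five experiments.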

Transthyretin [5] = target: T1, Transthyretin; experiment: Inhibition of transthyretin amyloidosis assessed as fibril formation at 21.6 uM at pH 4.4 relative to control; format: functional; parameters: scale not given: the % may be the effect or the level left; summary of the method: as §1
Transthyretin [6] = target: T1, Transthyretin; experiment: Inhibition of transthyretin fibril formation at pH 4.4 at 100 uM; format: functional
Summary of the method: (§2)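 Library screen of acid-mediated TTR fibril formation at pH 4.4 with inhibitor at 100 µM. TTR was at 7.2 µM.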

Transthyretin [7] = target: T1, Transthyretin; experiment: Inhibition of transthyretin amyloidosis assessed as fibril formation pH 4.4 at 100 uM; format: functional; summary of the method: as §2
Transthyretin [8] = target: T1, Transthyretin; experiment: Inhibition of transthyretin fibril formation assessed as turbidity at 21.6 uM at pH 4.4 after 3 hrs; format: functional
Summary of the method: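 Kinetics run with 7.2 µM TTR plus 21.6 µM inhibitor at pH 4.4, 37 °C. Turbidity at 340 nm was followed for 3 h. Initial fibrillization rate came from the linear slope of A340 versus time. Three experiments in triplicate.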

Transthyretin [9] = target: T1, Transthyretin; experiment: Stabilization of urea-induced transthyretin dissociation at 5.4 uM at pH 7.2 after […] relative to control

Compound | Activity (Transthyretin [1]) [%] | inhibition (Transthyretin [6]) [%] | percent fibril formation relative to control (Transthyretin [7]) [%] | also measured
COc1cc(CO)ccc1Oc1ccc([N+](=O)[O-])cc1 | 89.5 |  |  | 
O=C(Nc1nnc[nH]1)c1c(Cl)ccc(Cl)c1Cl |  | 88.5 | 11.5 | viability at 50 µM [2]: 86%; Activity (Neuro2a): Not toxic; Activity (Transthyretin [3]): Active; Activity (Transthyretin [4]): 11%; Activity (Transthyretin [5]): 3.6%; inhibition (Transthyretin [8]): > 80%; Activity (Transthyretin [9]): < 5%
COc1cc(CO)ccc1Oc1ccc([N+](=O)[O-])cc1[N+](=O)[O-] | 28 |  |  | 
Oc1ccccc1-c1nnc(S)o1 |  | 86.2 | 13.8 | viability at 50 µM [2]: 86%; Activity (Neuro2a): Not toxic; Activity (Transthyretin [3]): Active; Activity (Transthyretin [4]): 21%; Activity (Transthyretin [5]): 0%; inhibition (Transthyretin [8]): > 80%; Activity (Transthyretin [9]): < 5%
COc1cc(COC(C)=O)ccc1Oc1ccc([N+](=O)[O-])cc1[N+](=O)[O-] | 69 |  |  | 
COc1cc(CCl)ccc1Oc1ccc(Cl)cc1Cl | 0 |  |  | viability at 50 µM [2]: 86%; Activity (Neuro2a): Not toxic; Activity (Transthyretin [3]): Active; Activity (Transthyretin [4]): 26%; Activity (Transthyretin [5]): 0%; inhibition (Transthyretin [8]): > 80%; Activity (Transthyretin [9]): < 5%
COc1cc(C(=O)O)ccc1Oc1ccc([N+](=O)[O-])cc1[N+](=O)[O-] | 48 |  |  | 
O=Cc1ccc(Oc2ccc([N+](=O)[O-])cc2[N+](=O)[O-])c(O)c1 | 40.5 |  |  | 
O=C(O)c1ccc(Oc2ccc([N+](=O)[O-])cc2[N+](=O)[O-])c(O)c1 | 75 |  |  | 
Oc1cc(CCl)ccc1Oc1ccc(Cl)cc1Cl | 0 |  |  | viability at 50 µM [2]: 86%; Activity (Neuro2a): Not toxic; Activity (Transthyretin [4]): 5%; Activity (Transthyretin [5]): 0%; inhibition (Transthyretin [8]): > 80%; Activity (Transthyretin [9]): < 5%
COc1cc(CCl)ccc1Oc1ccc([N+](=O)[O-])cc1[N+](=O)[O-] | 79 |  |  | 
COc1cc(C=O)ccc1Oc1ccc([N+](=O)[O-])cc1[N+](=O)[O-] | 66 |  |  | 
O=C(NC(c1ccccc1)c1cc(Cl)c2cccnc2c1O)c1cccnc1 (configuration not stated) |  | 70.4 | 29.6 | 
Cn1c(=O)c2c(nc(Oc3ccc(-n4cnnn4)cc3)n2C)n(C)c1=O |  | 0 | 155 | 
CCCCN(CC)Cc1c(C)nc2ccc(Cl)cc2c1O |  | 20.3 | 79.7 | 
COc1cc(CO)ccc1Oc1ccccc1 | 61.2 |  |  | 

Now from value to compound, other results behind:

Activity (Transthyretin [1]) [%] | inhibition (Transthyretin [6]) [%] | percent fibril formation relative to control (Transthyretin [7]) [%] | Compound | also measured
0 |  |  | O=Cc1ccc(Oc2ccc(Cl)cc2Cl)c(O)c1 | viability at 50 µM [2]: 86%; Activity (Neuro2a): Not toxic; Activity (Transthyretin [3]): Active; Activity (Transthyretin [4]): 0%; Activity (Transthyretin [5]): 0%; inhibition (Transthyretin [8]): > 80%; Activity (Transthyretin [9]): < 5%
112 |  |  | O=Cc1ccc(Oc2ccccc2)c(O)c1 | 
 | 0 | 294 | O=C1OC(/C=C/c2ccc(Cl)cc2Cl)=NC/1=C\c1cccs1 | 
 | 0 | 136 | O=C1OC(c2ccc(Cl)cc2Cl)=N/C1=C\c1cccs1 | 
 | 79.7 | 20.3 | O=C1CSC(c2ccc(Cl)cc2Cl)N1c1ccc(Cl)cc1 (configuration not stated) | 
 | 15.6 | 84.5 | COC(=O)c1sc(=S)n(-c2ccc(Cl)c(Cl)c2)c1N | 
 | 29.1 | 71 | O=c1/c(=C\c2ccccc2Cl)sc2nc3ccccc3n12 | 
 | 53.1 | 46.9 | Cc1nc2c(C(=O)NCc3ccc(F)cc3)cnn2c(O)c1Cc1ccccc1F | 
 | 0 | 449 | O=C(O)c1cccc(-c2ccc(/C=C3/SC(=S)N(c4cccc(C(F)(F)F)c4)C3=O)o2)c1 | 
 | 0 | 291 | O=C1/C(=C/c2ccc(Cl)cc2Cl)SC(=S)N1c1ccc(O)cc1 | 
 | 0 | 115 | Cc1ccccc1C1=N/C(=C\c2sccc2C)C(=O)O1 | 
 | 102 | -2.03 | O=c1c2ccccc2nc2sc(Nc3ccc(F)cc3F)nn12 | 
